Test results as given in paper PMC6272120 (Cancer Science, 2018).
One block for each molecule: values may come before it.

Assays:
786‐O and ACHN cells [1] = assay: Wound healing and transwell migration assay; format: cell-based, human
Procedure, shortened: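 Transwell, 8-μm pores: 1 × 10⁴ cells (migration) or 2 × 10⁴ on Matrigel (invasion) in serum-free medium with treatment above complete medium at matching concentration, 24 h. Cells fixed 4% paraformaldehyde, stained .1% crystal violet, counted in 4 random fields. Mean ± SD, 3 experiments.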

[2] = system: E‐cadherin, N‐cadherin, vimentin in 786‐O and ACHN cells; assay: Western blot of EMT‐related proteins; format: cell-based, human
[3] = system: LC3 in 786‐O and ACHN cells; assay: Autophagy detection; format: cell-based, human
Procedure, shortened: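 786-O and ACHN cells pretreated 4 h with AMPK inhibitor (50 μmol/L), then 40 μmol/L test compound 24 h. RIPA lysis with protease/phosphatase inhibitors and PMSF on ice; BCA-normalised; 10%-15% SDS-PAGE, PVDF, 10% milk block 2 h RT; anti-LC3-I/II overnight 4°C, secondary 1 h; ECL detection. Mean ± SD of 3 independent experiments.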

786‐O cells = assay: Cell viability assay; format: cell-based; conditions: Homo sapiens
Procedure, shortened: (§1)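 Cells in RPMI-1640 with 10% FBS, seeded 5 × 10³/well, left overnight. Medium then replaced with test compound at 0, 10, 20, 40, 60, 80 and 100 μmol/L for 24 or 48 h. CCK8 added for 4 h at 37°C; OD read at 490 nm. Mean ± SD of 3 independent experiments.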

ACHN cells = assay: Cell viability assay; format: cell-based; conditions: Homo sapiens
Procedure, shortened: as §1

[4] = system: HK‐2 normal renal tubular epithelial cells; assay: Cell viability assay; format: cell-based, human; conditions: HK‐2, low doses of TQ (less than 60 μmol/L)
786‐O and ACHN cells [5] = assay: Transwell invasion assay; format: cell-based, human; conditions: 0, 20, 40, 60 μmol/L TQ
[6] = system: AMPK/mTOR signaling pathway in 786‐O and ACHN cells; assay: Western blot of AMPK/mTOR signaling pathway; format: cell-based, human; conditions: 0, 20, 40, 60 μmol/L TQ, 24 hours
Procedure, shortened: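 786-O and ACHN cells exposed 24 h to test compound at 0, 20, 40, 60 μmol/L. RIPA lysis with protease/phosphatase inhibitors and PMSF; BCA-normalised; 10%-15% SDS-PAGE, PVDF, 10% milk block. Probed overnight at 4°C for AMPK, p-AMPK (Thr172), mTOR, p-mTOR (Ser2448), p-S6K (Thr389), LC3; secondary 1 h; ECL. Mean ± SD, 3 independent experiments.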

786‐O xenograft tumors = assay: Subcutaneous 786‐O xenograft tumor model; format: in vivo, nude mice
Procedure, shortened: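 Male nude mice, 5 weeks old, 19-22 g, given 1 × 10⁶ 786-O cells s.c. with Matrigel in the right flank. At 100-150 mm³, randomised 5 per group: intraperitoneal DMSO or test compound 20 mg/kg every 3 days. Volume ((length × width²) × .5) and body weight recorded every 3 days. Tumours excised and weighed after 30 days. Mean ± SD.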

[7] = system: lung metastasis of 786‐O cells; assay: Metastatic tumor model, luciferase‐tagged 786‐O cells via tail veins; format: in vivo, nude mice; conditions: vs control
Procedure, shortened: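 Male nude mice, 5 weeks old, 19-22 g, received luciferase-tagged 786-O cells by tail vein, then two groups. Dosing was intraperitoneal DMSO (control) or test compound 20 mg/kg every 3 days. At day 30: D-luciferin 150 mg/kg i.p., 10 min wait, chloral hydrate anaesthesia, then bioluminescence imaging. Lung tumours harvested and H&E-stained.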

RCC cells = assay: Comparison of TQ with everolimus; format: cell-based, human; conditions: Figure S3
[8] = compound C 50 μmol/L pretreatment 4 hours, then TQ 40 μmol/L 24 hours
[9] = 3‐MA 5 mmol/L with TQ 40 μmol/L
[10] = TQ 20 mg/kg intraperitoneal every 3 days, 30 days

Compound: c1cc(-c2cnn3cc(-c4ccc(OCCN5CCCCC5)cc4)cnc23)ccn1 [compound C]
effect on TQ anti‐migratory and anti‐invasive effects (transwell) (786‐O and ACHN cells [1]; [8]): attenuated the migratory and invasive capacities of autophagy induced by TQ
effect on TQ‐induced MET [2, 8]: weakened TQ‐induced MET
effect on TQ‐induced LC3 [3, 8]: effects of TQ on LC3 could be receded

Compound: Cn1cnc(N)c2ncnc1-2 [3‐MA, 3‐methyladenine]
effect on anti‐migratory ability of TQ (786‐O and ACHN cells [1]; [9]): remarkably attenuated
effect on TQ‐induced MET [2, 9]: abate TQ‐induced MET

IC50 (ACHN cells; 24 h, read-out: IC50 value, inhibition on cell growth): 72 µM
Compound: CC1=CC(=O)C(C(C)C)=CC1=O [TQ, 2‐methyl‐5‐isopropyl‐1,4‐benzoquinone]
IC50 (786‐O cells; 786-0, 24 h, read-out: IC50 value, inhibition on cell growth): 55 µM
inhibition at 40 µM (786‐O cells; 786-0, read-out: inhibitory rate of cell proliferation): < 20%
inhibition at 40 µM (ACHN cells; read-out: inhibitory rate of cell proliferation): < 20%
effect on cell growth of normal cells [4]: no significant decrease in cell growth
cancer cell migration (786‐O and ACHN cells [1]; wound healing 40 μmol/L, transwell 0, 20, 40, 60 μmol/L, 24 hours): attenuated cancer cell migration in a time‐dependent and concentration‐dependent manner
number of invaded cells (786‐O and ACHN cells [5]): number of invaded cells decreased with the increase of TQ concentration
expression of EMT markers ([2]; different concentrations for 24 hours or 40 μmol/L for different times): upregulated epithelial markers (E‐cadherin), while downregulating mesenchymal markers (N‐cadherin, vimentin)
LC3 puncta (autophagosomes and autolysosomes) ([3]; 40 μmol/L TQ, 24 hours, vs control group): number of both yellow and red puncta increased dramatically
LC3‐II expression ([3]; western blot, different concentrations of TQ): upregulate LC3‐II in a concentration‐dependent manner
expression of p‐AMPK [6]: elevated
expressions of p‐mTOR and p‐S6K [6]: reduced
tumor growth / tumor weight vs control (786‐O xenograft tumors; [10]): TQ inhibited RCC cell growth in vivo
expression of E‐cadherin and N‐cadherin in xenograft tumors (786‐O xenograft tumors; immunohistochemistry and western blot, TQ 20 mg/kg): increased expression of E‐cadherin and decreased expression of N‐cadherin
lung metastasis (bioluminescence) [7, 10]: significantly inhibited lung metastasis
number of metastatic nodules in the lungs (H&E) ([7]; TQ 20 mg/kg): significant decrease in the number of metastatic nodules

Compound: CO[C@H]1C[C@@H]2CC[C@@H](C)[C@@](O)(O2)C(=O)C(=O)N2CCCC[C@H]2C(=O)O[C@H]([C@H](C)C[C@@H]2CC[C@@H](OCCO)[C@H](OC)C2)CC(=O)[C@H](C)/C=C(\C)[C@@H](O)[C@@H](OC)C(=O)[C@H](C)C[C@H](C)/C=C/C=C/C=C/1C [everolimus]
inhibiting migration and invasion, inducing autophagy and MET, compared with TQ (RCC cells): significantly more potent than TQ
